Bioassay records deposited in PubChem by several laboratories.
NPY Y1 blocker: NPY-Y1 receptor antagonists, primary screen, cell-based | Neuropeptide Y receptor type 1 (Homo sapiens), P25929 | HEK293-CNG Y1 cells, membrane potential fluorescence; NPY at EC95, then isoproterenol | inhibition, % at 3.6 µM | 200,000 compounds, 1% hits;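 active = inhibition above the campaign mean inhibition of all tested compounds plus 3 SD, cut at about 20% in these data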;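 note: 0% = DMSO wells given NPY plus isoproterenol and 100% = isoproterenol alone without NPY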
Target sequence (P25929 whole entry, looked up): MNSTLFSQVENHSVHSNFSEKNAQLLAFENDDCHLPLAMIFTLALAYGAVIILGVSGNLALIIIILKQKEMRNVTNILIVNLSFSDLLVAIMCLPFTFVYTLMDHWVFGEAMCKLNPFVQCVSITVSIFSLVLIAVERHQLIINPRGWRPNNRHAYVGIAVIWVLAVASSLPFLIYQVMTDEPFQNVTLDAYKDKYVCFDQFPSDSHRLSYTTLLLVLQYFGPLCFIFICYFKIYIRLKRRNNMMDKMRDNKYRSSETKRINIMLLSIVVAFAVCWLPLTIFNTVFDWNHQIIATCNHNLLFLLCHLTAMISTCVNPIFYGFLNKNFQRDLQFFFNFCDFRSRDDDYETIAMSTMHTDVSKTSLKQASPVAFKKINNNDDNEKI
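Material: Y1- and CNG-channel-expressing HEK293 cells / Probe or stimulus: NPY 25 nM then isoproterenol 1 µM plus Ro 20-1724 25 µM / Doses: 3.6 µM single dose, DMSO 0.4% / Schedule: compound incubation 1 h at room temperature, readout 45 min post-stimulation / Signal: membrane potential fluorescence / Benchmarks: isoproterenol-only wells as full block versus NPY-plus-isoproterenol wells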
Cl transport mod: KCC2 cotransporter modulators, thallium flux, primary screen, cell-based, HEK293 KCC2, FluoZin-2 fluorescence, MLSMR; Solute carrier family 12 member 5 (Homo sapiens), Q9H2X9; KCC2 cells, thallium flux FluoZin-2 fluorescence; B-score of Tl+ flux slope (higher = more flux/activation; lower = inhibition) at 10 µM; 190,000 compounds, 2.2% hits; AID 1456, 2008;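 active = thallium flux slope and its plate-corrected score both differing from the plate sample mean at a set confidence after two filtering rounds, in either direction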;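 note: slope of fluorescence scaled to starting intensity during 10 to 20 s after thallium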
NPY-Y2 PAM-ag: NPY-Y2 potentiators or agonists, primary screen, cell-based. AID 1359, 2008. cells expressing NPY-Y2, potentiator/agonist read-out. activation, % at 3.6 µM. 220,000 compounds, 0.45% hits. Neuropeptide Y receptor type 2 (Homo sapiens), P49146; in the data active = activation above about 27%;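 note: cells stimulated with NPY near EC25 plus isoproterenol at EC100; 0% = vehicle plus submaximal agonist and 100% = vehicle plus saturating agonist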
NPY-Y2 antag: NPY-Y2 receptor antagonists, primary screen, cell-based | Neuropeptide Y receptor type 2 (Homo sapiens), P49146 | NPY-Y2 expressing cells, antagonist mode | inhibition, % at 2.7 µM | 140,000 compounds, 0.99% hits; in the data active = inhibition above about 17%;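 note: 0% = vehicle with agonist challenge and 100% = reference antagonist with challenge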
Furin inh: human furin inhibitors, primary screen, biochemical, fluorescence intensity; P09958; purified furin, fluorogenic substrate cleavage; inhibition, % at 20 µM or 30 µM; 220,000 compounds, 0.061% hits; AID 463115, 2010; in the data active = inhibition above about 25%
NPY1 pot ag: NPY-Y1 receptor potentiators or agonists, primary screen, cell-based; 220,000 compounds, 0.37% hits; NPY-Y1 expressing cells, potentiator/agonist activation; activation, % at 3.6 µM; Neuropeptide Y receptor type 1 (Homo sapiens), P25929; in the data active = activation above about 33%, passing the limit was not always enough;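 note: cells stimulated with NPY at EC10 then isoproterenol at EC100; 0% = low agonist plus stimulus and 100% = saturating agonist plus stimulus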
NPY-Y1 confirm: NPY-Y1 potentiators or agonists, confirmation, cell-based; shares compounds with NPY1 pot ag; cell-based NPY-Y1 potentiator/agonist assay; activation, % at 3.6 µM; 280 compounds, 20% hits; AID 1546, 2009; in the data active = activation above about 45%;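 note: cells challenged with NPY at its EC10 plus isoproterenol stimulus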
NPY-Y2 counter: NPY-Y2 potentiators or agonists, counter-screen for NPY-Y1 potentiator project, cell-based, fluorescence | AID 1649, 2009 | 280 compounds, 20% hits | HEK293-CNG cells, membrane-potential fluorescence (FLIPR), 1536-well | activation, % at 3.6 µM | shares compounds with NPY1 pot ag; in the data active = activation above about 33%
NPY-Y1 ag: NPY-Y1 direct agonists without NPY, confirmation, counter-screen for NPY-Y1 potentiator project, cell-based, fluorescence; shares compounds with NPY1 pot ag; HEK293 Y1-CNGC, membrane potential fluorescence, agonist mode; activation, % at 3.6 µM; 280 compounds, 50% hits;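 active = percent activation above the mean of DMSO-only control wells plus 3 SD of those wells, cut at about 18% in these data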;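 note: cells challenged with isoproterenol plus Ro 20-1724 with no NPY in test wells; Y1 agonism lowers isoproterenol-driven cAMP and reduces probe fluorescence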
NPY-Y2 agonist: NPY-Y2 direct agonists without NPY, counter-screen for NPY-Y1 potentiator project, cell-based, fluorescence. HEK293 Y2-CNGC, membrane potential fluorescence, agonist mode. 280 compounds, 67% hits. AID 1698, 2009. shares compounds with NPY1 pot ag. activation, % at 3.6 µM;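 active = activation above the solvent-only control wells' mean plus 3 SD, cut at about 11% in these data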;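 note: 0% = DMSO with isoproterenol and 100% = 40 nM NPY maximal response; agonism lowers cAMP so well fluorescence drops in active wells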
CNGC counter: CNGC cAMP sensor activity inhibitors, counter-screen for NPY-Y1 potentiator/agonist project, cell-based, HEK293-CNG parental, membrane potential fluorescence, Y1 set; isoproterenol cAMP; AID 1704, 2009; 280 compounds, 42% hits; inhibition, % at 3.6 µM; shares compounds with NPY1 pot ag;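 active = inhibition above the mean of stimulated solvent-only control wells plus 3 SD, cut at about 22% in these data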;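 note: 0% = isoproterenol-stimulated DMSO wells and 100% = unstimulated DMSO wells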
* marks the source's active call; other numbers are inactive results. The list is not random: actives were taken first. Their share in the collection is about 3.7%.

Screening COc1ccc(N/N=C(\C#N)C(=N)SCc2ccccc2)cc1 returned NPY Y1 blocker -4, Cl transport mod -0.025, NPY-Y2 PAM-ag 25, Furin inh -10, NPY1 pot ag 37*, NPY-Y1 confirm 18, NPY-Y2 counter 6, NPY-Y1 ag 17, NPY-Y2 agonist 23* and CNGC counter 15.
For O=C(NCCc1ccccn1)c1cc(-c2ccccc2Cl)nc2ccccc12 the results were NPY Y1 blocker -1, Cl transport mod -0.27, NPY-Y2 PAM-ag 13, NPY-Y2 antag 2, Furin inh -13 and NPY1 pot ag -11.
`CCOCCOC(=O)COc1ccc(N2C(=O)c3ccccc3C2=O)cc1` gave NPY Y1 blocker -3, Cl transport mod -2.8, NPY-Y2 PAM-ag 11, NPY-Y2 antag 2, Furin inh -14, NPY1 pot ag 44*, NPY-Y1 confirm 83*, NPY-Y2 counter 55*, NPY-Y1 ag 63*, NPY-Y2 agonist 44* and CNGC counter 80*.
For CC(C)Cc1nc(N2CCN(C(=O)C(C)C)CC2)c(C#N)c2c1CCC2 the results were NPY Y1 blocker 7, NPY-Y2 PAM-ag -9, NPY-Y2 antag 10, Furin inh -24, NPY1 pot ag 31*, NPY-Y1 confirm -22, NPY-Y2 counter -8, NPY-Y1 ag -26, NPY-Y2 agonist -7 and CNGC counter -9.
For CC(=O)N1CCN(c2nc(CC(C)C)c3c(c2C#N)CCC3)CC1 the results were NPY Y1 blocker 4, NPY-Y2 PAM-ag -25, NPY-Y2 antag 2, Furin inh -34 and NPY1 pot ag 7.
CC(C)(C)c1ccc(Oc2ccc(N)cn2)cc1 was read as Cl transport mod -0.51, NPY-Y2 PAM-ag 39, Furin inh -4, NPY1 pot ag 49*, NPY-Y1 confirm 41, NPY-Y2 counter 40*, NPY-Y1 ag 20*, NPY-Y2 agonist 40* and CNGC counter 34*.
For CCC(=O)Nc1cccc(NC(=S)NC(=O)c2ccccc2C)c1 the results were NPY Y1 blocker 0, Cl transport mod -0.0025, NPY-Y2 PAM-ag -6, Furin inh -21 and NPY1 pot ag -8.
For COc1cc(/C=C2\SC(=S)N(N3CCOCC3)C2=O)cc(OC)c1OC the results were NPY Y1 blocker 4, Cl transport mod 0.62, NPY-Y2 PAM-ag -6, NPY-Y2 antag 2, Furin inh -19 and NPY1 pot ag 9.
COc1cc(/C=C2\SC(=S)N(N3CCOCC3)C2=O)ccc1O was read as NPY-Y2 PAM-ag -4, Furin inh -11, NPY1 pot ag 48*, NPY-Y1 confirm 18, NPY-Y2 counter 10, NPY-Y1 ag 13, NPY-Y2 agonist 10.0* and CNGC counter 10.
Screening COC(=O)c1sc(-c2ccc(Cl)cc2)cc1NC(=O)c1ccccc1C(=O)O returned Cl transport mod -1.8, NPY-Y2 PAM-ag 2, Furin inh -1 and NPY1 pot ag 12.
Screening COC(=O)c1ccc(C(=O)O)nc1 returned Cl transport mod -0.069, NPY-Y2 PAM-ag 3, Furin inh -8 and NPY1 pot ag -9.
For Cc1cc(Oc2ccc(N)cn2)cc(C)c1Cl the results were Cl transport mod 0.61, NPY-Y2 PAM-ag -1, Furin inh -2 and NPY1 pot ag 16.
For COC(=O)c1sc(-c2ccc(C(C)(C)C)cc2)cc1NC(=O)c1ccccc1C(=O)O the results were Cl transport mod -1.7, NPY-Y2 PAM-ag 20, Furin inh -14, NPY1 pot ag 63*, NPY-Y1 confirm 46*, NPY-Y2 counter 31, NPY-Y1 ag 39*, NPY-Y2 agonist 12* and CNGC counter 24*.
